Columns and labels:
[1] = Drug metabolism in human plasma assessed as residual substrate levels at 100 uM up to 20 mins by HPLC-UV analysis; type: ADME, cell-free; conditions: read-out: Stability
[2] = Drug metabolism in human HaCaT cells assessed as residual substrate levels at 25 uM up to 240 mins by HPLC-UV analysis; type: ADME, cell-based; conditions: read-out: Stability
[3] = Drug metabolism in human fibroblast cells assessed as residual substrate levels at 50 uM up to 120 mins by HPLC-UV analysis; type: ADME, cell-based; conditions: read-out: Stability
[4] = Drug metabolism in human liver S9 fraction assessed as residual substrate levels at 50 uM up to 60 mins by HPLC-UV analysis; type: ADME, subcellular; conditions: read-out: Stability
[5] = Drug metabolism in human keratinocytes assessed as residual substrate levels at 50 uM up to 120 mins by HPLC-UV analysis; type: ADME, cell-based, Keratinocyte; conditions: read-out: Stability
[6] = Drug metabolism in human liver microsomes assessed as glucuronide metabolite formation at 50 uM in presence of UDPGA after 60 mins by LC-ESI-MS analysis; type: ADME, microsome; conditions: 1 h
[7] = Drug metabolism in human liver cytosol assessed as glucuronide metabolite formation at 50 uM in presence of UDPGA after 60 mins by LC-ESI-MS analysis; type: ADME, subcellular; conditions: 1 h
[8] = Drug metabolism in human liver cytosol assessed as sulfate conjugate formation at 50 uM in presence of UDPGA after 60 mins by LC-ESI-MS analysis; type: ADME, subcellular; conditions: 1 h
[9] = target: T1, Transient receptor potential cation channel subfamily V member 1 (Homo sapiens, UniProt Q8NER1); experiment: Agonist activity at TRPV1 (unknown origin) expressed in human SH-SY5Y cells assessed as increase in calcium influx at 1 uM after 25 mins by Fluo-4 NW dye-based fluorescence assay relative to capsaicin
[10] = target: T1, Transient receptor potential cation channel subfamily V member 1; experiment: Agonist activity at TRPV1 (unknown origin) expressed in human SH-SY5Y cells assessed as increase in calcium influx after 25 mins by Fluo-4 NW dye-based fluorescence assay; type: cell-based
[11] = Drug metabolism in human liver microsomes assessed as sulfate conjugate formation at 50 uM in presence of UDPGA after 60 mins by LC-ESI-MS analysis; type: ADME, microsome; conditions: 1 h
[12] = target: T2, Liver carboxylesterase 1 (CE1) (Homo sapiens, UniProt P23141); experiment: Drug metabolism assessed as recombinant human CE1-mediated compound hydrolysis by measuring compound intrinsic clearance at 50 uM up to 60 mins by LC-UV analysis; type: ADME
T2 sequence (P23141 whole entry): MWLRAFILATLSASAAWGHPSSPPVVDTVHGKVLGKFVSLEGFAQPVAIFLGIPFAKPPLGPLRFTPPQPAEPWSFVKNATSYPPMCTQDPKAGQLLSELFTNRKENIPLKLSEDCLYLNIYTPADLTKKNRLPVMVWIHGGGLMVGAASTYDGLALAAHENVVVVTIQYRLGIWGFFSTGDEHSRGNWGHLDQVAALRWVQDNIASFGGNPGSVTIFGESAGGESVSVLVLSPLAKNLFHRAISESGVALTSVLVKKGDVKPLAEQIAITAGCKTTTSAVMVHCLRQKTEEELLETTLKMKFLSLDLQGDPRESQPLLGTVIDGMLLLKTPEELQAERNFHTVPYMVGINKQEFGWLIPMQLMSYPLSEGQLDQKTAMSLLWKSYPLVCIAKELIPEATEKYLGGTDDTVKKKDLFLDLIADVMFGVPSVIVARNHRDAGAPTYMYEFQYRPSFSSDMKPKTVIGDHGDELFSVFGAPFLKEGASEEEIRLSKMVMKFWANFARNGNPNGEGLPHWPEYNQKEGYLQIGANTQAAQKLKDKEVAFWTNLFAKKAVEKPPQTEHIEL

Cocaine esterase (CE2) [13] = target: T3, Cocaine esterase (CE2) (Homo sapiens, UniProt O00748); experiment: Drug metabolism assessed as recombinant human CE2-mediated compound hydrolysis by measuring compound half life at 50 uM up to 60 mins by LC-UV analysis; type: ADME
T3 sequence (O00748 whole entry): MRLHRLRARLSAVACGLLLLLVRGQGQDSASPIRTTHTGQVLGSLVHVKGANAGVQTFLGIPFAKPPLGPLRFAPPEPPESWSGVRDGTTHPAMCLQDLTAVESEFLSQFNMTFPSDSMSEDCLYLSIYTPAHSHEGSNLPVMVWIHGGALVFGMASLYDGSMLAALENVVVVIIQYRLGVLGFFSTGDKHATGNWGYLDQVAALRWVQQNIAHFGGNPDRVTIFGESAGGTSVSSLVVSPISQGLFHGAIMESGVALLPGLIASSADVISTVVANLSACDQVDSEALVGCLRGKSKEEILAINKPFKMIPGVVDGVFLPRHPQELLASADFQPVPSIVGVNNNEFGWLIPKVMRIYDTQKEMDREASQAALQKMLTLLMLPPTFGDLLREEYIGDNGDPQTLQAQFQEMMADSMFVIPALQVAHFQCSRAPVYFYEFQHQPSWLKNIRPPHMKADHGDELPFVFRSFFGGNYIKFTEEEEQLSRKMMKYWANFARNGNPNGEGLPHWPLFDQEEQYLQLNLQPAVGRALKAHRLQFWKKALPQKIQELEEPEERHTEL

[14] = target: T1, Transient receptor potential cation channel subfamily V member 1; experiment: Antagonist activity at TRPV1 (unknown origin) expressed in human SH-SY5Y cells assessed as inhibition of capsaicin-induced calcium increase after 25 mins by Fluo-4 NW dye-based fluorescence assay; type: cell-based
Liver carboxylesterase 1 [15] = target: T4, Liver carboxylesterase 1 (Homo sapiens, UniProt P23141); experiment: Drug metabolism assessed as recombinant human CE1-mediated compound hydrolysis by measuring rate constant at 50 uM up to 60 mins by LC-UV analysis; type: ADME; conditions: 1 h
T4 sequence (P23141 whole entry): T2 sequence (P23141 whole entry)

[16] = target: T1, Transient receptor potential cation channel subfamily V member 1; experiment: Antagonist activity at TRPV1 (unknown origin) expressed in human SH-SY5Y cells assessed as inhibition of capsaicin-induced calcium influx at 1 uM after 25 mins by Fluo-4 NW dye-based fluorescence assay relative to capsaicin; type: cell-based
[17] = target: T2, Liver carboxylesterase 1 (CE1); experiment: Drug metabolism assessed as recombinant human CE1-mediated compound hydrolysis by measuring compound half life at 50 uM up to 60 mins by LC-UV analysis; type: ADME
Cocaine esterase [18] = target: T5, Cocaine esterase (Homo sapiens, UniProt O00748); experiment: Drug metabolism assessed as recombinant human CE2-mediated compound hydrolysis by measuring rate constant at 50 uM up to 60 mins by LC-UV analysis; type: ADME; conditions: 1 h
T5 sequence (O00748 whole entry): T3 sequence (O00748 whole entry)

Mus musculus = experiment: Toxicity in C57BL/6 mouse assessed as change in body temperature at 3 mg/kg, iv after 120 mins; type: organism-based; conditions: in vivo, 2 h
Cocaine esterase [19] = target: T5, Cocaine esterase; experiment: Drug metabolism assessed as recombinant human CE2-mediated compound hydrolysis by measuring rate constant at 50 uM up to 30 mins by LC-UV analysis; type: ADME; conditions: 0.5 h
Method in brief: (§1)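 Recombinant human carboxylesterase isoforms 1 and 2 were each incubated with the test ester. Hydrolysis was followed by HPLC-UV, tracking the disappearance of the substrate over incubation time relative to the initial amount. Chromatograms were also checked for peaks of the expected hydrolysis metabolites.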

Liver carboxylesterase 1 [20] = target: T4, Liver carboxylesterase 1; experiment: Drug metabolism assessed as recombinant human CE1-mediated compound hydrolysis by measuring rate constant at 50 uM up to 30 mins by LC-UV analysis; type: ADME; conditions: 0.5 h; method in brief: as §1
[21] = target: T2, Liver carboxylesterase 1 (CE1); experiment: Drug metabolism assessed as recombinant human CE1-mediated compound hydrolysis by measuring compound half life at 50 uM up to 30 mins by LC-UV analysis; type: ADME; method in brief: as §1
Cocaine esterase (CE2) [22] = target: T3, Cocaine esterase (CE2); experiment: Drug metabolism assessed as recombinant human CE2-mediated compound hydrolysis by measuring compound half life at 50 uM up to 30 mins by LC-UV analysis; type: ADME; method in brief: as §1

T1 sequence (Q8NER1 whole entry): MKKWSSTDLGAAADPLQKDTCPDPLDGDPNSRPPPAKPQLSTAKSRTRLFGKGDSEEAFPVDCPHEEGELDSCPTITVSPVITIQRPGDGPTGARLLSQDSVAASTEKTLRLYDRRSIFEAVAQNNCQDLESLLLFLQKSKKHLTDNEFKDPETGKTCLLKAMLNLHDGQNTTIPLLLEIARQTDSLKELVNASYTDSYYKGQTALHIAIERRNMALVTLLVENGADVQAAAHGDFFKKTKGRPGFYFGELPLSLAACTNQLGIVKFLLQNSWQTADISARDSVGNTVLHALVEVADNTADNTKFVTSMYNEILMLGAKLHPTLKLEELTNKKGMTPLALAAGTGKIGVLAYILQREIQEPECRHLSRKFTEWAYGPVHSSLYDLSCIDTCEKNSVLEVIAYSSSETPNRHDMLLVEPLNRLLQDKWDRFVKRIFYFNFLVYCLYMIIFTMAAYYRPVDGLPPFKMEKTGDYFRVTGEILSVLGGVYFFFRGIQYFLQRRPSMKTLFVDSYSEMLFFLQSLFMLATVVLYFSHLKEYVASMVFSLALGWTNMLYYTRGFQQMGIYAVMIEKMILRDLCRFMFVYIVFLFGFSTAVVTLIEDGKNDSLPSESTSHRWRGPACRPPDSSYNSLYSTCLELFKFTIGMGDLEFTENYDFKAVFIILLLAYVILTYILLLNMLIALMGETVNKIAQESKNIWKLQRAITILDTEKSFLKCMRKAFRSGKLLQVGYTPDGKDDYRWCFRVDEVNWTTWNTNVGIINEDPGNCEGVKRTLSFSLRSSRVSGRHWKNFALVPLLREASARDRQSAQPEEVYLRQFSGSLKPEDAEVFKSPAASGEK

Compound	remaining at 20 min, 100 µM [1] [%]	remaining at 4 h, 25 µM [2] [%]	remaining at 2 h, 50 µM [3] [%]	remaining at 1 h, 50 µM [4] [%]	remaining at 2 h, 50 µM [5] [%]	Drug metabolism [6]	Drug metabolism [7]	Drug metabolism [8]	Activity [9] [%]	EC50 [10] [nM]	Drug metabolism [11]	other results
COc1cc(CNC(=O)CCCC/C=C/C(C)C)ccc1O [CAPSAICIN]	99	99.3	100	96	100							
COc1cc(CNC(=O)COC(=O)CC/C(C)=C/CC/C(C)=C/CC/C=C(\C)CC/C=C(\C)CCC=C(C)C)ccc1O	78.1	98.2		71.8		Metabolite_Notdetected	Metabolite_Notdetected	Metabolite_Notdetected	71.8	90	Metabolite_Notdetected	
COc1cc(CNC(=O)COC(=O)/C=C(\C)CCC=C(C)C)c(I)cc1O	100	99.5	100	50.1	104	Metabolite_Notdetected	Metabolite_Notdetected	Metabolite_Notdetected			Metabolite_Notdetected	microsomal CLint at 50 µM [12]: 13 µL/min/mg; half-life at 50 µM (Cocaine esterase (CE2) [13]): 7.9 min; IC50 [14]: 90 nM; K (Liver carboxylesterase 1 [15]): 0.0129 min⁻¹; inhibition [16]: 90.1%; half-life at 50 µM [17]: 53.8 min; K (Cocaine esterase [18]): 0.0877 min⁻¹
CC(C)=CCC/C(C)=C/CC/C(C)=C/CC/C=C(\C)CC/C=C(\C)CCC(=O)OCC(=O)NCc1ccc(O)c(O)c1	105	97.9	59.6	70.9	70.2	Metabolite_Notdetected	Metabolite_Notdetected	Metabolite_Notdetected	78.4	40	Metabolite_Notdetected	microsomal CLint at 50 µM [12]: 56 µL/min/mg; half-life at 50 µM (Cocaine esterase (CE2) [13]): 14 min; K (Liver carboxylesterase 1 [15]): 0.0608 min⁻¹; half-life at 50 µM [17]: 11.4 min; K (Cocaine esterase [18]): 0.0497 min⁻¹
CC(C)(C)c1ccc(NC(=O)N2CCN(c3ncccc3Cl)CC2)cc1												Activity (Mus musculus): Toxic
COc1cc(CNC(=O)COC(=O)/C=C(\C)CCC=C(C)C)ccc1O	98	98.9		63.2		Metabolite_Notdetected	Metabolite_Notdetected	Metabolite_Notdetected	59.8	140	Metabolite_Notdetected	
CCCCCCCCCCCC(=O)OCC(=O)NCc1ccc(O)c(OC)c1	89.6	84.5	19.5	0	22.2	Metabolite_Notdetected	Metabolite_Notdetected	Metabolite_Notdetected	65.1	370	Metabolite_Notdetected	K (Cocaine esterase [19]): 0.0376 min⁻¹; K (Liver carboxylesterase 1 [20]): 0.0465 min⁻¹; half-life at 50 µM [21]: 14.9 min; half-life at 50 µM (Cocaine esterase (CE2) [22]): 18.6 min
CC(C)=CCC/C(C)=C/C(=O)OCC(=O)NCc1ccc(O)c(O)c1	101	104		2.2		Metabolite_Notdetected	Metabolite_Notdetected	Metabolite_Notdetected	54.6	410	Metabolite_Notdetected	
CCCCC/C=C\C/C=C\C/C=C\C/C=C\CCCC(=O)OCC(=O)NCc1ccc(O)c(OC)c1	98.8	96.9		26		Metabolite_Notdetected	Metabolite_Notdetected	Metabolite_Notdetected	54.7	450	Metabolite_Notdetected	
CCCCCCCC/C=C\CCCCCCCC(=O)OCC(=O)NCc1ccc(O)c(OC)c1	92.5	92.6		53.7		Metabolite_Notdetected	Metabolite_Notdetected	Metabolite_Notdetected	60.7	320	Metabolite_Notdetected	
CCCCCCCCCCCCCCC(=O)OCC(=O)NCc1ccc(O)c(OC)c1	95.7	83.8		21.1		Metabolite_Notdetected	Metabolite_Notdetected	Metabolite_Notdetected	58.2	330	Metabolite_Notdetected	
CCCCCCCC(=O)OCC(=O)NCc1cc(OC)c(O)cc1I	32.1	84.5		2.9		Metabolite_Notdetected	Metabolite_Notdetected	Metabolite_Notdetected			Metabolite_Notdetected	IC50 [14]: 1340 nM; inhibition [16]: 50.5%

Source: ChEMBL document CHEMBL4219255, “Targeting Transient Receptor Potential Vanilloid 1 (TRPV1) Channel Softly: The Discovery of Passerini Adducts as a Topical Treatment for Inflammatory Skin Disorders” (J Med Chem, 2018)
